Beta apoptosis: blocks beta cell apoptosis; INS-1E cytokine-induced death, ATP luminescence, 48 h; percent of positive-control rescue, neutral wells zero; protection from apoptosis, % (concentration not given with the values); actives 0.8% (n = 300,000); AID 435005;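 active means Every replicate reaches about 75%, or at least half do and their mean reaches it too, limit read from the data; inconclusive means At least half of replicates reach the limit but their mean does not; inactive means Under half of replicates reach the limit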;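 further: higher means more ATP so stronger rescue from cytokine killing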
Calb FLC: affects C. albicans growth with fluconazole; C. albicans CaCi-2 (fluconazole-resistant clinical isolate) + fluconazole, Alamar Blue growth, 48 h; growth inhibition, % (test concentration not listed); actives 0.57% (n = 300,000);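 active means growth inhibition above about 58% in most replicates, limit read from the data, passing the limit was not always enough; inconclusive means exactly half the replicates above a set limit; inactive means most replicates below a set limit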;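 further: all wells also contain fluconazole at 8 µg/ml as a sub-toxic cotreatment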
T cruzi inh: blocks replication of Trypanosoma cruzi. T. cruzi beta-gal in NIH3T3, luminescence, 90 h. actives 1.4% (n = 300,000). AID 1885. inhibition, % (test concentration not listed);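 active means mean inhibition across valid replicates above about 55%, limit read from the data; inconclusive means mean below that limit but half or more replicates reach it; inactive means mean below it, under half of replicates reach it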;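 further: signal also drops with host cell toxicity which is not excluded here; higher percent means less beta-gal luminescence so fewer parasites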
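System – NIH/3T3 host cells with β-galactosidase reporter T. cruzi · Doses – single 50 nL compound addition per well in DMSO · Reagent – 5000 T. cruzi trypomastigotes/well · Medium – Low-serum DMEM with 2% FBS · Timing – ≥90 h infection period, 3 h prior cell attachment · Evaluation – parasite load inhibition, % · Technique – GalScreen luminescence, 60 min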
SKKanGAS inh: inhibitors of SKKanGAS S. pyogenes growth in kanamycin (SK-promoter or general growth effect); inhibition, % at 7.5 µM; AID 1662; BacTiter-Glo, 6 h; actives 1.3% (n = 300,000);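 active means mean replicate score, as percent of positive control median, at least 50; inconclusive means mean below 50 but one replicate at or above 50; inactive means mean and every replicate below 50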;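 further: strain carries kanamycin resistance gene driven by streptokinase promoter and grows in 40 µg/ml kanamycin; loss of luminescence reflects streptokinase promoter inhibition or plain growth inhibition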
CSC inhib: cancer stem cell inhibition; inhibition, % at 7.5 µM; cancer stem cell-like cells viability, luminescence; actives 1.1% (n = 300,000); in the data active means inhibition above about 75%; inconclusive means no clear call, values can overlap the other calls; tested in HMLE shEcad cells
Mdm2-MdmX inh: disrupts the human Mdm2-MdmX interaction; SaOS-2 split-luciferase Mdm2/MdmX complementation, luminescence; inhibition, % at 8 µM; actives 3% (n = 330,000); O15151+Q00987;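 active means inhibition of at least 50% at 8 µM in the primary screen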
Mdm2-MdmX conf: confirmation of human Mdm2/MdmX interaction inhibitors; shares compounds with Mdm2-MdmX inh; AID 489028; actives 55% (n = 10,000); inhibition, % at 8 µM; Mdm2-MdmX binding, luminescent assay; in the data active means inhibition above about 40%
FLuc counter: counter-screen for Mdm2/MdmX inhibitors: full-length luciferase. shares compounds with Mdm2-MdmX inh. SaOS-2 full-length luciferase counterscreen, luminescence. inhibition, % at 8 µM. actives 77% (n = 6,200);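 active means mean inhibition at 8 µM reaching about 37%, which flags the compound as non-specific, limit read from the data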;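 further: p53-null SaOS-2 cells with luciferase driven by a doxycycline-inducible promoter; compound on cells about two nights before reading with doxycycline added after day one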
Each line names hits and unclear results; the compound was inactive in the other large screens (follow-up assays come after a bar, where shown). Most compounds without a hit are left out; they make up all but 5.7% or so of the library.

O=c1[nH]c(=O)n([C@H]2C[C@H](O)[C@@H](CO)O2)cc1C(F)(F)F	Mdm2-MdmX inh 60 (no result: Calb FLC) | Mdm2-MdmX conf 52 | FLuc counter 56
CC(C)(C)c1nn(-c2ccccc2)c2nc(Cl)c(C=O)cc12	none
C[C@@]12C(=O)Nc3ccc(F)cc3C(=O)N1[C@H]1c3ccccc3OC[C@@H]1[C@@H]2c1ccccc1	none (no result: Calb FLC, T cruzi inh, SKKanGAS inh)
CCN(CC)S(=O)(=O)c1ccc(N2CCOCC2)c(NC(=O)c2ccc(C#N)cc2)c1	none
Cc1cccc(N(Cc2cc(=O)[nH]c3ccccc23)C(=O)CCl)c1	CSC inhib 105, Mdm2-MdmX inh 100 | Mdm2-MdmX conf 100 | FLuc counter 56
CCCCCCCCCn1c2c(c(=N)c3c1CCC3)CCC2	Beta apoptosis 109, Mdm2-MdmX inh 95 | Mdm2-MdmX conf 93 | FLuc counter 55
COc1ccc(C2C(O)C(c3c[nH]c4ccccc34)=NN2C(=O)CCl)cc1 (stereo not given)	Beta apoptosis 128.8, CSC inhib 109.1, Mdm2-MdmX inh 98.2 | Mdm2-MdmX conf 97.1 | FLuc counter inactive
Cn1c(=O)oc2cc(S(=O)(=O)N3CCC(C(=O)NCc4ccccc4Cl)CC3)ccc21	Mdm2-MdmX inh 51 | Mdm2-MdmX conf inactive
CC/C(=N\NC(=O)CSc1ncccn1)c1ccc2c(c1)OCCO2	none
CSc1ncc(Cl)c(C(=O)Nc2nnc(SC/C=C/c3ccccc3)s2)n1	none
Cc1cc(C(=O)COC(=O)c2ccccc2O)c(C)n1CC1CCCO1 (stereo not given)	Mdm2-MdmX inh 93.7 (no result: Calb FLC, T cruzi inh, SKKanGAS inh, CSC inhib) | Mdm2-MdmX conf 97.3 | FLuc counter inactive
COc1ccc(CNCCC(c2ccc(OC(C)C)cc2)c2ccccc2OC)cc1OC (stereo not given)	Mdm2-MdmX inh 56 | Mdm2-MdmX conf 40 | FLuc counter 66
CC[C@@H]1C(c2ccc(F)cc2)=NN(c2ccc(Br)cc2)[C@H]1C(=O)N1CCOC1=O	none (no result: Beta apoptosis, Calb FLC, T cruzi inh, SKKanGAS inh, CSC inhib)
CCc1ccc(NC(=O)Cn2c(=O)c3cccn3c3ccccc32)cc1	Mdm2-MdmX inh 66 | Mdm2-MdmX conf 61 | FLuc counter 55
CN(C)CCNc1ncnc2c1sc1nc(-c3ccccc3)c3c(c12)CCCC3	Mdm2-MdmX inh 100 | Mdm2-MdmX conf 70 | FLuc counter 41
O=C(O)/C=C/c1ccc(S(=O)(=O)Nc2ccccc2C(=O)Nc2ccc(F)cc2)cc1	none
COc1ccc(NC(=O)COC(=O)C2C3CC4OC(=O)C2C4C3)cc1 (stereo not given)	none
COc1cccc(/C=N/NC(=O)CSc2cccc3cccnc23)c1	none
O=C(COC(=O)/C=C/c1ccc2c(c1)OCO2)NCc1ccccc1	none (no result: Calb FLC, T cruzi inh, SKKanGAS inh, CSC inhib)
COc1ccc(CCNC(=S)c2ccccc2)cc1OC	none
CN1CCN(CCC=C2c3ccccc3Sc3ccc(S(=O)(=O)N(C)C)cc32)CC1	Mdm2-MdmX inh 50.5 (no result: Calb FLC, T cruzi inh, SKKanGAS inh) | Mdm2-MdmX conf inactive
O=C(CNC(=O)c1cccs1)Nc1ccc2c(c1)OCCO2	none
COc1cc2nc(CN3CCOCC3)n(CC(=O)NCC(F)(F)F)c(=O)c2cc1OC	none
O=C(Nc1ccc(NC(=O)c2ccccc2Cl)nc1)c1ccco1	none (no result: Beta apoptosis)
COc1cc(-c2noc(C)c2-c2ccc3[nH]ccc3c2)cc(OC)c1OC	Mdm2-MdmX inh 82 | Mdm2-MdmX conf 77 | FLuc counter 54
COc1ccc(CCN2C(=O)c3cccc4c(C(=O)N5CCCCC5)ccc(c34)C2=O)cc1OC	none
Cc1cccc2sc(N(CCCN(C)C)C(=O)COc3ccc(Cl)cc3)nc12	none
CC(C)c1ccc(/C=C/C(=O)Nc2nc3ccc([N+](=O)[O-])cc3s2)cc1	Mdm2-MdmX inh 56 | Mdm2-MdmX conf inactive
CCCn1c(=N)c(C(=O)NCc2ccc3c(c2)OCO3)cc2c(=O)n3cccc(C)c3nc21	T cruzi inh 64, Mdm2-MdmX inh 70 | Mdm2-MdmX conf inactive
O=C(NCCc1ccccc1)/C(=C\c1ccccc1)NC(=O)c1ccco1	none (no result: Beta apoptosis)
Fc1ccc(C2CCNCC2COc2ccc3c(c2)OCO3)cc1 (stereo not given)	none
O=C(/C=C/Nc1ccccc1Br)c1ccccn1	Mdm2-MdmX inh 75 | Mdm2-MdmX conf 76 | FLuc counter inactive
COc1ccccc1Nc1nc(NCCC(C)C)nc(N)c1[N+](=O)[O-]	Mdm2-MdmX inh 53 | Mdm2-MdmX conf 41 | FLuc counter 80
CCc1nc2ccc(C(=O)NCCCN3CCN(c4ccc(F)cc4)CC3)cc2nc1CC	none
COc1ccc(CN(C)S(=O)(=O)c2nnc(NC(=O)c3ccccc3)s2)cc1OC	none
O=C(Cn1nc2n(c1=O)-c1ccccc1SC2)N/N=C/c1cccnc1	none
O=C(Nc1nnc(SCc2ccc(F)cc2)s1)c1ccccn1	Calb FLC 103, SKKanGAS inh 63, Mdm2-MdmX inh 82 (no result: Beta apoptosis, CSC inhib) | Mdm2-MdmX conf 69 | FLuc counter 41
Cc1c(C#N)c(N)nc2c3c(sc12)NC(=O)CC3c1ccc(Cl)cc1 (stereo not given)	Mdm2-MdmX inh 92 | Mdm2-MdmX conf inactive
COc1cccc(-c2nc(-c3ccccc3)nc(N3CCN(C)CC3)c2C#N)c1	Mdm2-MdmX inh 66.4 | Mdm2-MdmX conf 53.9 | FLuc counter 77.3
O=C1N[C@@H](Cc2ccccc2)COC(=O)[C@H](Cc2ccc(F)cc2)CC/C=C/C[C@@H]1CC(=O)N(CCO)Cc1ccccc1	none (no result: Calb FLC, T cruzi inh, SKKanGAS inh, CSC inhib)
CCOc1ccc(N(Cc2ccc(OC)cc2)C(=O)c2ccco2)cc1	none
CC(=O)Nc1sc2c(c1-c1nc3ccccc3s1)CN(C(C)C)CC2	Beta apoptosis 97, Mdm2-MdmX inh 99 (no result: Calb FLC, T cruzi inh, SKKanGAS inh, CSC inhib) | Mdm2-MdmX conf 93 | FLuc counter 57
Cc1cc(C)c2nc(-c3ccccn3)cc(C(=O)NCc3ccc(S(N)(=O)=O)cc3)c2c1	Mdm2-MdmX inh 54 | Mdm2-MdmX conf inactive
CCOc1ccc2oc(C(=O)O)c(C)c2c1	none
COc1cccc(OC)c1C(=O)NC(=S)N1CCN(c2ccc(C(F)(F)F)cc2[N+](=O)[O-])CC1	none
Cn1ccnc1CN1CCCCC1C(=O)Nc1ccc(Oc2cccnc2)cc1 (stereo not given)	Mdm2-MdmX inh 51 (no result: Beta apoptosis) | Mdm2-MdmX conf 74 | FLuc counter 65
O=C(Nc1cccc(C(=O)O)c1)Nc1ccc2c(c1)OCO2	Mdm2-MdmX inh 53.8 | Mdm2-MdmX conf 62.8 | FLuc counter 49.8
Cc1ccnc(SCc2cc(=O)c(OC(=O)c3ccc(S(=O)(=O)N(C)C)cc3)co2)n1	Calb FLC inconclusive (no result: CSC inhib)
O=C(Nc1ccc(-c2csc(Nc3cccc(C(F)(F)F)c3)n2)cc1)c1ccccc1	T cruzi inh 79, SKKanGAS inh 84, CSC inhib 136, Mdm2-MdmX inh 63 | Mdm2-MdmX conf inactive | FLuc counter 78

High-throughput results from PubChem.
